# From ChEMBL document CHEMBL1137710, “Synthesis and in vitro antitumor activity of new quinoxaline derivatives” (2009)
# Legend:
# Format in all cases: functional
# SNB-19 = assay: Growth inhibition of human SNB19 cells after 48 hrs by sulforhodamine B assay; settings: SNB-19, 48 h
# How it was run: (§1)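 Run in the NCI 60-human-tumour-cell-line panel, tested over a 5-log dose range. Dose–response curves gave three values per cell line, each as a log10 molar concentration: GI50 (50% inhibition of net cell growth), TGI (total inhibition of net growth) and LC50 (50% net cell death). The mean graph midpoint is the arithmetic mean over all lines, with insensitive lines entered at the highest concentration tested.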
# UACC-257 = assay: Growth inhibition of human UACC257 cells after 48 hrs by sulforhodamine B assay; settings: UACC-257, 48 h; how it was run: as §1
# A549 = assay: Growth inhibition of human A549 cells after 48 hrs by sulforhodamine B assay; settings: A549, 48 h
# How it was run: (§2)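 NCI 60-human-tumor-cell-line panel, with compounds tested over a 5-log dose range. Values are taken from dose-response curves as log10 molar concentrations: GI50 is 50% net growth inhibition, TGI is total growth inhibition, and LC50 is 50% net cell death.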
# COLO 205 = assay: Growth inhibition of human COLO205 cells after 48 hrs by sulforhodamine B assay; settings: COLO 205, 48 h; how it was run: as §2
# MCF7 [1] = assay: Growth inhibition of human MCF7 cells after 48 hrs by sulforhodamine B assay; settings: MCF7, 48 h; how it was run: as §2
# OVCAR-8 = assay: Growth inhibition of human OVCAR8 cells after 48 hrs by sulforhodamine B assay; settings: OVCAR-8, 48 h; how it was run: as §2
# NCI-H23 = assay: Growth inhibition of human NCI-H23 cells after 48 hrs by sulforhodamine B assay; settings: NCI-H23, 48 h; how it was run: as §2
# MCF7 [2] = assay: Anticancer activity against human MCF7 cells assessed as cell growth at 100 uM after 48 hrs by sulforhodamine B assay; settings: MCF7, 48 h, read-out: Activity
# HCT-116 = assay: Growth inhibition of human HCT116 cells after 48 hrs by sulforhodamine B assay; settings: HCT-116, 48 h; how it was run: as §2
# [3] = Growth inhibition of human […] cells after 48 hrs by sulforhodamine B assay; how it was run: as §2
# MDA-MB-231 = assay: Growth inhibition of human MDA-MB-231 cells after 48 hrs by sulforhodamine B assay; settings: MDA-MB-231, 48 h; how it was run: as §2
# SF-295 = assay: Growth inhibition of human SF295 cells after 48 hrs by sulforhodamine B assay; settings: SF-295, 48 h; how it was run: as §2
# NCI-H460 [4] = assay: Anticancer activity against human NCI-H460 cells assessed as cell growth at 100 uM after 48 hrs by sulforhodamine B assay; settings: NCI-H460, 48 h, read-out: Activity
# OVCAR-4 = assay: Growth inhibition of human OVCAR4 cells after 48 hrs by sulforhodamine B assay; settings: OVCAR-4, 48 h; how it was run: as §2
# SF-268 [5] = assay: Growth inhibition of human SF268 cells after 48 hrs by sulforhodamine B assay; settings: SF-268, 48 h; how it was run: as §2
# TK-10 = assay: Growth inhibition of human TK10 cells after 48 hrs by sulforhodamine B assay; settings: TK-10, 48 h; how it was run: as §1
# M14 = assay: Growth inhibition of human M14 cells after 48 hrs by sulforhodamine B assay; settings: M14, 48 h; how it was run: as §2
# SK-OV-3 = assay: Growth inhibition of human SKOV3 cells after 48 hrs by sulforhodamine B assay; settings: SK-OV-3, 48 h; how it was run: as §2
# PC-3 = assay: Growth inhibition of human PC3 cells after 48 hrs by sulforhodamine B assay; settings: PC-3, 48 h; how it was run: as §2
# NCI-H460 [6] = assay: Growth inhibition of human NCI-H460 cells after 48 hrs by sulforhodamine B assay; settings: NCI-H460, 48 h; how it was run: as §2
# SW-620 = assay: Growth inhibition of human SW620 cells after 48 hrs by sulforhodamine B assay; settings: SW-620, 48 h; how it was run: as §1
# DU-145 = assay: Growth inhibition of human DU145 cells after 48 hrs by sulforhodamine B assay; settings: DU-145, 48 h; how it was run: as §2
# SK-MEL-28 = assay: Growth inhibition of human SK-MEL-28 cells after 48 hrs by sulforhodamine B assay; settings: SK-MEL-28, 48 h; how it was run: as §2
# IGROV-1 = assay: Growth inhibition of human IGROV1 cells after 48 hrs by sulforhodamine B assay; settings: IGROV-1, 48 h; how it was run: as §2
# RXF 393 = assay: Growth inhibition of human RXF393 cells after 48 hrs by sulforhodamine B assay; settings: RXF 393, 48 h; how it was run: as §2
# MDA-MB-435 = assay: Growth inhibition of human MDA-MB-435 cells after 48 hrs by sulforhodamine B assay; settings: MDA-MB-435, 48 h; how it was run: as §2
# UACC-62 = assay: Growth inhibition of human UACC62 cells after 48 hrs by sulforhodamine B assay; settings: UACC-62, 48 h; how it was run: as §1
# SK-MEL-5 = assay: Growth inhibition of human SK-MEL-5 cells after 48 hrs by sulforhodamine B assay; settings: SK-MEL-5, 48 h; how it was run: as §2
# SF-268 [7] = assay: Anticancer activity against human SF268 cells assessed as cell growth at 100 uM after 48 hrs by sulforhodamine B assay; settings: SF-268, 48 h, read-out: Activity
# U-251 = assay: Growth inhibition of human U251 cells after 48 hrs by sulforhodamine B assay; settings: U-251, 48 h; how it was run: as §1
# [8] = read-out: pLC50 (the source's name) (converted)
compound,measurement,setting,value
Nc1cc(N)c2nc(-c3ccccc3)c(Oc3ccc(F)cc3)nc2c1,GI50,SNB-19,17.4 µM
same,LC50,SNB-19,66.1 µM
same,TGI,SNB-19; read-out: pTGI (converted),33.9 µM
same,GI50,UACC-257,23.4 µM
same,CC50,UACC-257; [8],77.6 µM
same,TGI,UACC-257; read-out: pTGI (converted),42.7 µM
same,GI50,A549,24 µM
same,LC50,A549,89.1 µM
same,TGI,A549; read-out: pTGI (converted),46.8 µM
same,GI50,COLO 205,20 µM
same,LC50 (50% net cell kill),COLO 205,66.1 µM
same,TGI,COLO 205; read-out: pTGI (converted),36.3 µM
same,GI50,MCF7 [1],20.4 µM
same,CC50,MCF7 [1]; [8],> 100 µM
same,TGI,MCF7 [1]; read-out: pTGI (converted),> 100 µM
same,GI50,OVCAR-8,22.4 µM
same,CC50,OVCAR-8; [8],100 µM
same,TGI,OVCAR-8; read-out: pTGI (converted),47.9 µM
same,GI50,NCI-H23,20.9 µM
same,LC50 (50% net cell kill concentration),NCI-H23,77.6 µM
same,TGI,NCI-H23; read-out: pTGI (converted),39.8 µM
same,growth at 100 µM,MCF7 [2],2%
same,GI50,HCT-116,14.8 µM
same,LC50 (concentration causing 50% net cell death),HCT-116,> 100 µM
same,TGI,HCT-116; read-out: pTGI (converted),81.3 µM
same,GI50,[3],12.3 µM
same,LC50,[3],> 100 µM
same,TGI,[3]; read-out: pTGI (converted),46.8 µM
same,GI50,MDA-MB-231,3.89 µM
same,CC50,MDA-MB-231; [8],> 100 µM
same,TGI,MDA-MB-231; read-out: pTGI (converted),28.8 µM
same,GI50,SF-295,20.4 µM
same,LC50 (50% net cell kill),SF-295,72.4 µM
same,TGI,SF-295; read-out: pTGI (converted),38.9 µM
same,growth at 100 µM,NCI-H460 [4],0%
same,GI50,OVCAR-4,8.32 µM
same,CC50,OVCAR-4; [8],> 100 µM
same,TGI,OVCAR-4; read-out: pTGI (converted),35.5 µM
same,GI50,SF-268 [5],13.8 µM
same,LC50,SF-268 [5],> 100 µM
same,TGI,SF-268 [5]; read-out: pTGI (converted),47.9 µM
same,GI50,TK-10,16.6 µM
same,CC50,TK-10; [8],64.6 µM
same,TGI,TK-10; read-out: pTGI (converted),32.4 µM
same,GI50,M14,17 µM
same,CC50,M14; [8],> 100 µM
same,TGI,M14; read-out: pTGI (converted),44.7 µM
same,GI50,SK-OV-3,20.9 µM
same,CC50,SK-OV-3; [8],83.2 µM
same,TGI,SK-OV-3; read-out: pTGI (converted),41.7 µM
same,GI50,PC-3,8.32 µM
same,CC50,PC-3; [8],83.2 µM
same,TGI,PC-3; read-out: pTGI (converted),27.5 µM
same,GI50,NCI-H460 [6],39.8 µM
same,LC50 (50% net cell kill),NCI-H460 [6],> 100 µM
same,TGI,NCI-H460 [6]; read-out: pTGI (converted),> 100 µM
same,GI50,SW-620,19.5 µM
same,CC50,SW-620; [8],> 100 µM
same,TGI,SW-620; read-out: pTGI (converted),50.1 µM
same,GI50,DU-145,0.46 µM
same,CC50,DU-145; [8],> 100 µM
same,TGI,DU-145; read-out: pTGI (converted),87.1 µM
same,GI50,SK-MEL-28,19.5 µM
same,CC50,SK-MEL-28; [8],> 100 µM
same,TGI,SK-MEL-28; read-out: pTGI (converted),46.8 µM
same,GI50,IGROV-1,28.2 µM
same,CC50,IGROV-1; [8],> 100 µM
same,TGI,IGROV-1; read-out: pTGI (converted),> 100 µM
same,GI50,RXF 393,19.1 µM
same,CC50,RXF 393; [8],> 100 µM
same,TGI,RXF 393; read-out: pTGI (converted),> 100 µM
same,GI50,MDA-MB-435,15.8 µM
same,CC50,MDA-MB-435; [8],67.6 µM
same,TGI,MDA-MB-435; read-out: pTGI (converted),32.4 µM
same,GI50,UACC-62,15.8 µM
same,CC50,UACC-62; [8],69.2 µM
same,TGI,UACC-62; read-out: pTGI (converted),33.1 µM
same,GI50,SK-MEL-5,12.3 µM
same,CC50,SK-MEL-5; [8],83.2 µM
same,TGI,SK-MEL-5; read-out: pTGI (converted),31.6 µM
same,growth at 100 µM,SF-268 [7],6%
same,GI50,U-251,23.4 µM
same,LC50 (50% net cell kill),U-251,> 100 µM
same,TGI,U-251; read-out: pTGI (converted),79.4 µM
